From publication PMC12679602 (RSC Advances, 2025)
Several values for one entry are separate records, joined by “and”; a condition that tells them apart may be missing. Equal entries are not always repeated.

Key:
[1] = test system: A549-hACE2 cells
[2] = in vitro; conditions: human
[3] = test system: Pseudomonas aeruginosa TISTR357; assay: Disc diffusion, P. aeruginosa; type: cell-based; conditions: for Inhibition zone ± SD, P. aeruginosa: 1 mg per disc, 6 mm disc, 37 °C, 18–24 h
Summary of the method: (§1)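 Test compounds were dissolved in DMSO, and 1 mg was loaded onto sterile 6 mm paper discs. Nutrient agar plates were inoculated with bacterial suspension adjusted to 0.5 McFarland. Each plate held four zones: DMSO negative control, ciprofloxacin positive control (5 µg per disc), the free bile acid and its salts. Plates were incubated at 37 °C for 18–24 h. Inhibition zones were read in mm, in triplicate.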

[4] = test system: S. typhi; assay: Disc diffusion, S. typhi; type: cell-based, Salmonella enterica serovar Typhimurium TISTR1470; conditions: for Inhibition zone ± SD, S. typhi: 1 mg per disc, 6 mm disc, 37 °C, 18–24 h
Summary of the method: as §1

[5] = test system: S. flexneri ATCC 9199; assay: Disc diffusion, S. flexneri; type: cell-based, Shigella flexneri; conditions: for Inhibition zone ± SD, S. flexneri: 1 mg per disc, 6 mm disc, 37 °C, 18–24 h
Summary of the method: as §1

[6] = test system: Candida albicans TISTR5554; assay: Disc diffusion, C. albicans; type: cell-based; conditions: for Inhibition zone ± SD, C. albicans: 1 mg per disc, 6 mm disc, 37 °C, 18–24 h
Summary of the method: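 Disc diffusion against the yeast. Test compound was in DMSO at 1 mg per 6 mm sterile paper disc, on nutrient agar inoculated with suspension standardized to 0.5 McFarland. Each plate carried a DMSO negative control, amphotericin B positive control (10 µg per disc), the free bile acid and its salts. Incubation was 37 °C for 18–24 h. Zone of inhibition was measured in mm, in triplicate.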

[7] = test system: Staphylococcus aureus TISTR746; assay: Disc diffusion, S. aureus; type: cell-based; conditions: for Inhibition zone ± SD, S. aureus: 1 mg per disc, 6 mm disc, 37 °C, 18–24 h
Summary of the method: as §1

[8] = test system: Enterococcus faecalis TISTR927; assay: Disc diffusion, E. faecalis; type: cell-based; conditions: for Inhibition zone ± SD, E. faecalis: 1 mg per disc, 6 mm disc, 37 °C, 18–24 h
Summary of the method: as §1

[9] = test system: Bacillus cereus TISTR035; assay: Disc diffusion, B. cereus; type: cell-based; conditions: for Inhibition zone ± SD, B. cereus: 1 mg per disc, 6 mm disc, 37 °C, 18–24 h
Summary of the method: as §1

[10] = test system: Escherichia coli TISTR117; assay: Disc diffusion, E. coli; type: cell-based; conditions: for Inhibition zone ± SD, E. coli: 1 mg per disc, 6 mm disc, 37 °C, 18–24 h
Summary of the method: as §1

[11] = test system: Staphylococcus epidermidis TISTR2172; assay: Disc diffusion, S. epidermidis; type: cell-based; conditions: for Inhibition zone ± SD, S. epidermidis: 1 mg per disc, 6 mm disc, 37 °C, 18–24 h
Summary of the method: as §1

[12] = test system: B. cereus, S. aureus, S. epidermidis, E. faecalis, and E. coli; assay: Disc diffusion, range over strains as summarised in text; type: cell-based; conditions: for inhibition zones, range over strains: B. cereus, S. aureus, S. epidermidis, E. faecalis, E. coli, 1 mg per disc
Summary of the method: as §1

[13] = Staphylococcus aureus, TISTR746, read-out: Inhibition zone ± SD, S. aureus
[14] = Enterococcus faecalis, TISTR927, read-out: Inhibition zone ± SD, E. faecalis
[15] = Bacillus cereus, TISTR035, read-out: Inhibition zone ± SD, B. cereus
[16] = Escherichia coli, TISTR117, read-out: Inhibition zone ± SD, E. coli
[17] = Staphylococcus epidermidis, TISTR2172, read-out: Inhibition zone ± SD, S. epidermidis

Row | SMILES | Inhibition zone ± SD, P. aeruginosa [3] | Inhibition zone ± SD, S. typhi [4] | Inhibition zone ± SD, S. flexneri [5] | Inhibition zone ± SD, C. albicans [6] | Inhibition zone ± SD, S. aureus [7] | Inhibition zone ± SD, E. faecalis [8] | Inhibition zone ± SD, B. cereus [9] | Inhibition zone ± SD, E. coli [10] | Inhibition zone ± SD, S. epidermidis [11] | also measured
1 | C[C@H](CCC(=O)O)[C@H]1CC[C@H]2[C@@H]3CC[C@@H]4C[C@H](O)CC[C@]4(C)[C@H]3CC[C@]12C [LCA (1), lithocholic acid] | Inactive | Inactive | Inactive | Inactive | – | – | – | – | – | cytotoxicity [1]: did not show cytotoxicity; CC50 [2]: > 50 µg/mL
2 | C[C@H](CCC(=O)O)[C@H]1CC[C@H]2[C@@H]3[C@H](O)C[C@@H]4C[C@H](O)CC[C@]4(C)[C@H]3CC[C@]12C [CDCA (13), chenodeoxycholic acid] | Inactive | Inactive | Inactive | Inactive | 9.4 ± 0.8 mm | 8.4 ± 1.1 mm | 13.5 ± 0.4 mm | 7.6 ± 0.6 mm | 11.8 ± 0.4 mm | zone of inhibition at 1000 µg/disc [7, 13]: 9.4 mm; zone of inhibition at 1000 µg/disc [8, 14]: 8.4 mm; zone of inhibition at 1000 µg/disc [9, 15]: 13.5 mm; zone of inhibition at 1000 µg/disc [10, 16]: 7.6 mm; zone of inhibition at 1000 µg/disc [11, 17]: 11.8 mm
3 | C[C@H](CCC(=O)[O-])[C@H]1CC[C@H]2[C@@H]3CC[C@@H]4C[C@H](O)CC[C@]4(C)[C@H]3CC[C@]12C.C[N+](C)(C)CCO [[LCA][Z] (4)] | Inactive | Inactive | Inactive | Inactive | – | – | 7.8 mm and 7.8 ± 1.2 mm | – | – | CC50 [1]: >50 µg/mL; cytotoxicity [1]: did not exhibit cytotoxicity
4 | C[C@H](CCC(=O)O)[C@H]1CC[C@H]2[C@@H]3[C@@H](O)C[C@@H]4C[C@H](O)CC[C@]4(C)[C@H]3CC[C@]12C [UDCA (9), ursodeoxycholic acid] | Inactive | Inactive | Inactive | Inactive | 7.8 ± 0.8 mm | – | 8.7 ± 0.3 mm | 7.4 ± 0.4 mm | 9.6 ± 0.4 mm | –
5 | C[C@H](CCC(=O)[O-])[C@H]1CC[C@H]2[C@@H]3[C@H](O)C[C@@H]4C[C@H](O)CC[C@]4(C)[C@H]3CC[C@]12C.C[N+](C)(C)CCO [[CDCA][Z] (16)] | Inactive | Inactive | Inactive | Inactive | 13.8 mm and 13.8 ± 1.3 mm | 12.2 mm and 12.2 ± 2.6 mm | 16.4 mm and 16.4 ± 0.7 mm | 10.4 mm and 10.4 ± 1.2 mm | 17.1 mm and 17.1 ± 0.5 mm | –
6 | C[C@H](CCC(=O)[O-])[C@H]1CC[C@H]2[C@@H]3CC[C@@H]4C[C@H](O)CC[C@]4(C)[C@H]3C[C@H](O)[C@]12C.C[N+](C)(C)CCO [[DCA][Z] (8)] | Inactive | Inactive | Inactive | Inactive | 15.4 ± 2.0 mm | 15.0 mm and 15.0 ± 1.3 mm | 18.1 ± 1.7 mm | 13.0 ± 1.9 mm | 19.1 mm and 19.1 ± 0.2 mm | inhibition zones, range over strains [12]: 13.0–19.1 mm; improvement in antibacterial activity compared to its bile acid DCA (5) ([12]; S. epidermidis and E. faecalis inhibition zones): 41.4–41.5%
7 | O=C(O)c1cn(C2CC2)c2cc(N3CCNCC3)c(F)cc2c1=O [ciprofloxacin, reference compound] | – | – | – | – | – | – | – | – | – | zone of inhibition at 5 µg/disc [7, 13]: 31 ± 1.5 mm; zone of inhibition at 5 µg/disc [8, 14]: 24.1 ± 1 mm; zone of inhibition at 5 µg/disc [9, 15]: 33.2 ± 1.6 mm; zone of inhibition at 5 µg/disc ([3]; Pseudomonas aeruginosa, TISTR357, read-out: Inhibition zone ± SD, P. aeruginosa): 31.2 ± 1.1 mm; zone of inhibition at 5 µg/disc ([4]; Salmonella enterica, TYPHI, read-out: Inhibition zone ± SD, S. typhi): 39.3 ± 2.6 mm; zone of inhibition at 5 µg/disc [10, 16]: 38.5 ± 2.1 mm; zone of inhibition at 5 µg/disc ([5]; Shigella flexneri, ATCC9199, read-out: Inhibition zone ± SD, S. flexneri): 42.1 ± 0.7 mm; zone of inhibition at 5 µg/disc [11, 17]: 36.4 ± 0.4 mm
8 | C[C@@H]1[C@H](O)[C@@H](C)/C=C/C=C/C=C/C=C/C=C/C=C/C=C/[C@H](O[C@@H]2O[C@H](C)[C@@H](O)[C@H](N)[C@@H]2O)C[C@@H]2O[C@](O)(C[C@@H](O)C[C@@H](O)[C@H](O)CC[C@@H](O)C[C@@H](O)CC(=O)O[C@H]1C)C[C@H](O)[C@H]2C(=O)O [amphotericin B, reference compound] | – | – | – | – | – | – | – | – | – | zone of inhibition at 10 µg/disc ([6]; Candida albicans, TISTR5554, read-out: Inhibition zone ± SD, C. albicans): 21.8 ± 1.3 mm
9 | CC(CCC(=O)[O-])C1CCC2C3C(O)CC4CC(O)CCC4(C)C3CCC12C.C[N+](C)(C)CCO (stereo not shown) [[UDCA][Z] (12)] | Inactive | Inactive | Inactive | Inactive | 10.3 ± 1.7 mm | – | 12.5 ± 0.5 mm | 10.1 ± 1.1 mm | 13.0 ± 0.5 mm | –
10 | CCO [Ethanol, ethanol, reference compound] | – | – | – | – | – | – | – | – | – | CC50 [1]: >70% v/v
11 | C[C@H](CCC(=O)O)[C@H]1CC[C@H]2[C@@H]3CC[C@@H]4C[C@H](O)CC[C@]4(C)[C@H]3C[C@H](O)[C@]12C [DCA (5), deoxycholic acid] | Inactive | Inactive | Inactive | Inactive | 11.7 ± 1.6 mm | 10.6 ± 0.4 mm | 14.4 ± 1.5 mm | 10.9 ± 1.6 mm | 13.5 ± 0.7 mm | inhibition zones, range over strains [12]: 10.6–14.4 mm; zone of inhibition at 1000 µg/disc [8, 14]: 10.6 mm; zone of inhibition at 1000 µg/disc [11, 17]: 13.5 mm
